Screening data from PubChem BioAssay.
Rows were chosen to be rich in hits. Some 2.6% of all compounds tested hit in one or more screens of this group.
SENP7 inh – SENP7 protease inhibitors, primary screen, biochemical, luminescence, uHTS | actives 1.5% (n = 330,000) | inhibition, % at 5 µM | recombinant SENP7, Z-RLRGG-aminoluciferin luminescence, 40 min | Sentrin-specific protease 7 (Homo sapiens), Q9BQF6;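 active = inhibition above about 50% at the single test dose, limit read from the data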
SENP8 block-1 – human SENP8 protease inhibitors, primary screen, biochemical, fluorescence, Nedd8 protein substrate, uHTS; Sentrin-specific protease 8 (Homo sapiens), Q96LD8; recombinant SENP8; inhibition, % at 20 µM; actives 0.64% (n = 360,000); AID 602440, 2012; in the data active = inhibition mostly above about 40%, no sharp cut-off; inactive = mostly below about 27%
Target sequence (Q96LD8 whole entry, looked up): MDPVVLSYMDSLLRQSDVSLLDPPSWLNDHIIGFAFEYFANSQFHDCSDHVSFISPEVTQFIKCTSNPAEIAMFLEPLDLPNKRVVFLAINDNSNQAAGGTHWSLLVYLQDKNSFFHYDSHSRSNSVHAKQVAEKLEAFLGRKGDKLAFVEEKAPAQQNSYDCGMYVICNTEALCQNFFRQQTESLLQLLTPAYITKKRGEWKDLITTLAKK
UCH37 inh – inhibitors of human UCH37 deubiquitinase, primary screen, biochemical, Ub-AMC cleavage, fluorescence; Ubiquitin carboxyl-terminal hydrolase isozyme L5 (Homo sapiens), Q9Y5K5; purified proteasome/UCH37; inhibition, % (no concentration beside the values); actives 0.33% (n = 330,000); AID 588478, 2011;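 active = mean inhibition over replicate wells above about 20%, limit read from the data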
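Assay system: Proteasome-bound UCH37. Buffer or medium: pH 7.4 Tris-HCl (50 mM) with ovalbumin, ATP-MgCl2, DTT. Incubation: 30 min preincubation with enzyme, 25 min cleavage at room temperature. Measured by: fluorescence, ex 355 nm, em 460 nm. Read-out basis: percent inhibition. Control set: wells without proteasome as full block, compound-free enzyme plus substrate as uninhibited.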
SENP6 inh – SENP6 protease inhibitors, primary screen, biochemical, luminescence, uHTS; inhibition, % at 10 µM; Recombinant SENP6 catalytic domain, aminoluciferin luminescence; actives 1.8% (n = 330,000);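 active = inhibition above about 50% at the single tested dose, limit read from the data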
SENP1 FRET inh – human SENP1 catalytic domain inhibitors, primary screen, biochemical, FRET, uHTS | Sentrin-specific protease 1 (Homo sapiens), Q9P0U3 | recombinant SENP1 catalytic domain, CyPet-SUMO1-YPet FRET cleavage | inhibition, % at 10 µM | actives 0.21% (n = 360,000) | AID 624204, 2012;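 active = inhibition at least 30% at 10 µM, raw YFP signal under a set limit, fluorescence ratio 0.5 to 1.5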
Target sequence (Q9P0U3 419-644 limits assumed): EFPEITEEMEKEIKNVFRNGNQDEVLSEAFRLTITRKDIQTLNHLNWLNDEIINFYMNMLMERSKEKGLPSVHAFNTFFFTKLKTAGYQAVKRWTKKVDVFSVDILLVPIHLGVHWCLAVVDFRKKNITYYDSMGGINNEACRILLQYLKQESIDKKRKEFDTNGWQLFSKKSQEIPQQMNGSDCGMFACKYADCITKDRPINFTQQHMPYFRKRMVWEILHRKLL
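Material – human SENP1 catalytic domain · Input – SENP1 enzyme, 20 pM final · Compound dosing – single concentration of 10 µM compound, 0.5% DMSO final · Timing – enzyme reaction for 50 min at room temperature, dark · Measured by – FRET fluorescence in CFP and YFP emission channels · Control set – no-enzyme wells low, DMSO-plus-enzyme wells high control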
SENP8 block-2 – SENP8 protease inhibitors, primary screen, biochemical, luminescence. Sentrin-specific protease 8 (Homo sapiens), Q96LD8. purified SENP8, Z-RLRGG-aminoluciferin cleavage. inhibition, % at 10 µM. actives 1.2% (n = 330,000); in the data active = inhibition above about 50%
SENP8 conf – SENP8 protease inhibitors, retest, confirmation, biochemical, luminescence, single concentration; shares compounds with SENP7 inh; Recombinant SENP8, Z-RLRGG-aminoluciferin luminescence, 60 min; inhibition, % at 12.5 µM; actives 40% (n = 6,200); AID 488912, 2010;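 active = mean inhibition across replicates above about 50%, limit read from the data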
SENP6 confirm – SENP6 protease inhibitors, confirmation, biochemical, luminescence, single concentration. AID 488915, 2010. inhibition, % at 12.5 µM. actives 58% (n = 6,200). shares compounds with SENP7 inh. recombinant SENP6, Z-RLRGG-aminoluciferin luminescence
SENP7 confirm – SENP7 protease inhibitors, retest, confirmation, biochemical, luminescence, single concentration | shares compounds with SENP7 inh | inhibition, % at 12.5 µM | actives 69% (n = 6,200) | recombinant SENP7, Z-RLRGG-aminoluciferin luminescence, 40 min
Casp3 select – caspase-3 protease inhibitors, confirmation, selectivity assay for SENP inhibitor project, biochemical, single concentration | shares compounds with SENP7 inh | purified caspase-3, Z-DEVD-aminoluciferin luminescence, 60 min | inhibition, % at 12.5 µM | actives 60% (n = 6,200);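 active = mean inhibition above about 50%, limit read from the data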
SENP luc ctr – counter-screen for SENP inhibitors: luminescence interference. shares compounds with SENP7 inh. Pre-incubated SENP8/Z-RLRGG-aminoluciferin, luciferase luminescence interference. inhibition, % at 12.5 µM. actives 39% (n = 6,200). AID 488919;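 active = mean inhibition above about 50% when retested at one dose, limit read from the data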
Large screens that a line does not name were inactive (follow-up assays come after a bar, where shown).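 Rule for the calls, unless noted: active = mean inhibition above about 50% in the one-dose retest (limit read from the data); inactive = the rest.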

CCOc1ccc(N/C=C/C(=O)c2ccc(OC)cc2)cc1	none
O=C(NN=Cc1ccc(-c2ccc([N+](=O)[O-])cc2)o1)C1COc2ccccc2O1 (centres undefined)	none (no result: SENP7 inh, SENP8 block-1, SENP6 inh, SENP1 FRET inh, SENP8 block-2)
O=C(O)c1ccc(-c2noc(-c3cccc(C(F)(F)F)c3)n2)cc1	SENP6 inh 58 | SENP8 conf 54 | SENP6 confirm 56 | SENP7 confirm 80 | Casp3 select 56 | SENP luc ctr 54
COc1cccc(N=Nc2c(N)[nH]n3c(=O)c4c(nc23)CCCC4)c1	SENP8 block-1 49.9
CCC(=O)Nc1ccc(-c2nnc(-c3ccccc3)o2)cc1	SENP7 inh 75, SENP6 inh 72 | SENP8 conf inactive | SENP6 confirm inactive | SENP7 confirm inactive | Casp3 select inactive | SENP luc ctr inactive
CN(C)c1ccc(C=Nc2ccccc2)cc1	none
O=C(COc1ccc2ccccc2c1)Nc1nccs1	SENP7 inh 77, SENP6 inh 61, SENP8 block-2 66 | SENP8 conf inactive | SENP6 confirm 89 | SENP7 confirm 99 | Casp3 select 81 | SENP luc ctr 76
O=C(COc1ccccc1-c1ccccc1)NN=Cc1ccc2ccccc2c1	none (no result: SENP7 inh, SENP8 block-1, SENP6 inh, SENP1 FRET inh, SENP8 block-2)
Cc1ccc2oc(-c3cccc(NC(=O)Cc4cccs4)c3)nc2c1	SENP7 inh 75 | SENP8 conf inactive | SENP6 confirm inactive | SENP7 confirm inactive | Casp3 select inactive | SENP luc ctr inactive
Cc1cccc(C(=O)Nc2sc(-c3ccccc3)cc2C(=O)O)c1	SENP6 inh 85.4, SENP8 block-2 65.2 | SENP8 conf 78.2 | SENP6 confirm 74.8 | SENP7 confirm 72.0 | Casp3 select inactive | SENP luc ctr 83.7
CCOc1ccc(NC(=S)Nc2cccc3ccccc23)cc1	SENP6 inh 88, SENP8 block-2 50 | SENP8 conf inactive | SENP6 confirm inactive | SENP7 confirm inactive | Casp3 select inactive | SENP luc ctr inactive
COc1cc2sc(NC(=O)c3ccco3)nc2cc1Cl	none
Brc1ccc(-c2nnc(-c3ccccc3Br)o2)cc1	SENP7 inh 74, SENP6 inh 64, SENP8 block-2 70 | SENP8 conf inactive | SENP6 confirm inactive | SENP7 confirm inactive | Casp3 select inactive | SENP luc ctr inactive
C=COC(=O)CSc1nc(-c2cccs2)ccc1C#N	SENP6 inh 56.9 | SENP8 conf inactive | SENP6 confirm 70.1 | SENP7 confirm inactive | Casp3 select inactive | SENP luc ctr inactive
